Measurements as given in ChEMBL document CHEMBL4513216, “Probing the Open Global Health Chemical Diversity Library for Multistage-Active Starting Points for Next-Generation Antimalarials” (ACS Infect Dis, 2020).

Assay: Toxicity liver stage against HepG2, at 10uM
Type: cell-based
Parameters: test concentration 10 uM, cell line HepG2-A16-CD81EGFP
Settings: human, HepG2-A16-CD81EGFP cells; read-out: INHIBITION
Procedure, shortened: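 Uninfected HepG2-A16-CD81EGFP cells, 3 × 10^3 per well, 1536-well, plated on prespotted compound at 10 μM final, parasite-free screening media added to match infected plates; puromycin 10 μM positive, DMSO 0.5% negative; run in parallel with 48 h PbLuc assay at 37 °C, 5% CO2; viability by CellTiter-Glo luminescence, normalized to controls.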

Row | Structure (SMILES) | cytotoxicity at 10 µM [%]
1 | COc1ccc(NC(=O)N2CCN(CCSc3ccccc3)CC2)cc1 | 6.13
2 | CCS(=O)(=O)NCc1cccnc1N1CCCC(O)C1 (stereo not given) | 1.91
3 | Cc1cc(CN2C[C@@H]3CN(C(=O)c4cccn4C)CCO[C@@H]3C2)no1 | -148
4 | COCCC(=O)N1CCC2(CN(Cc3cccc(Cl)c3)C2)C1 | -79.6
5 | COc1c(CNC(c2ccc(F)cc2)C(C)(C)C)c(C)nn1C (stereo not given) | 0.0161
6 | CC(C)(NS(C)(=O)=O)C(=O)NCCc1csc2ccccc12 | 0.694
7 | O=C1CCCCN1Cc1cccc(NC(=O)N2CCSCC2)c1 | -9.99
8 | CS(=O)(=O)c1ccc(OCCNCc2cccc(Cl)c2)cc1 | -4.43
9 | O=C(c1ccccc1F)N1CCOC(c2nc(-c3ncccn3)no2)C1 (stereo not given) | -2.5
10 | CN1CCCCc2c1nc1c(c2N)CCC1 | 8.45
11 | CN(C)[C@@H]1CO[C@H](CNC(=O)CC(C)(C)C)[C@H]1O | -10.8
12 | Cn1nnc2c1CCN(S(C)(=O)=O)C2COCc1ccccc1 (stereo not given) | -100
13 | Cn1ncc2c1C(COCC1CC1)CN(S(=O)(=O)C1CC1)C2 (stereo not given) | -74.3
14 | Cc1nn(C)c2cnn(Cc3ccc(C(=O)NCC4CCCO4)o3)c12 (stereo not given) | 9.37
15 | CN(C)[C@H]1CN(C(=O)c2ccc3sc4c(c3c2)CCNC4=O)C[C@@H]1O | -5.38
16 | CC(NC(=O)NCc1ccccn1)c1cccs1 (stereo not given) | -14.4
17 | Cc1ncc2c(n1)CN(Cc1cccc3c1OCCO3)CC2 | -1.31
18 | Cc1noc(CN2CCN(CCS(C)(=O)=O)CC2)n1 | -10.1
19 | O=C(c1coc(COc2cccc(F)c2)n1)N1CC[C@H](O)[C@@H](O)C1 | -11
20 | O=C(c1ccc(F)cc1)N1C[C@@H]2CCN(c3cccnc3)C[C@@H]2C1 | -78.4
21 | Cc1nnc2n1CCN(CC(=O)NC(C)c1cccc3ccccc13)C2 (stereo not given) | 7.15
22 | CCOC1CC2(CCN(Cc3cccn3C)CC2)C1 | -149
23 | Cc1cc(C)n(CC(=O)N(CC2CN(C)CCO2)c2nccs2)n1 (stereo not given) | -5.85

Row | Structure (SMILES) | cytotoxicity at 10 µM [%]
24 | O=C(NCc1ccc(-n2cncn2)nc1)c1ccoc1 | -2.38
25 | CSCC[C@H](N)C(=O)NCc1cc2n(n1)CCCN(C1CCCCC1)C2 | -15.3
26 | CNC(=O)C1(C)CN(c2nnc(C)c3ccccc23)CCO1 (stereo not given) | -1.61
27 | CCn1ncc(S(=O)(=O)N2CCCC3(CC=CNC3=O)C2)c1C (stereo not given) | -7.6
28 | CC(c1ccc(C(F)(F)F)cc1)N1CCN(CCS(C)(=O)=O)CC1 (stereo not given) | 3.25
29 | CC(c1ccc(-n2cncn2)cc1)N(C)Cc1ccccn1 (stereo not given) | 8.86
30 | COc1cccc(-c2noc(C3CCN(Cc4ccccc4F)C3)n2)c1 (stereo not given) | -2.06
31 | CCCN(C(=O)c1cnc(C)cn1)c1nc2c(s1)CCc1c-2cnn1C | -28
32 | O=C1CSC(c2ccc3c(c2)OCO3)c2cnn(C3CCCCC3)c2N1 (stereo not given) | -6.06
33 | Cc1nc(C)c(C(=O)N(C)Cc2cnn(C)c2)s1 | -1.57
34 | CC1CCCN(Cc2ccc(CNC(=O)NCc3ccon3)cc2)C1 (stereo not given) | -10
35 | CCOC(=O)N1CCN(C(=O)CCn2ccc3c(OC)cccc32)CC1 | 9.69
36 | CN1CCN2CCN(Cc3cc(=O)n4c5c(cccc35)CCC4)CC2C1 (stereo not given) | 9.05
37 | COC(C)c1nc(CN2CCCNCC2)cs1 (stereo not given) | -3.78
38 | CCc1ccc(C(=O)Nc2ccc(CC3CC(=O)NC3=O)cc2)cc1 (stereo not given) | -13.5
39 | Cc1nc(CN2CCCN(C(=O)c3c(C)oc(C)c3C)CC2)cs1 | -14
40 | CCn1c(Cn2cncn2)nnc1C1CCN(C(=O)CCSC)CC1 | -13.6
41 | Cc1ncc(CN)c(-c2cn(C)c3ccccc23)n1 | 2.97
42 | Cc1ccc(-c2ccc(Cl)nn2)cc1S(N)(=O)=O | -12.3
43 | Cn1ccnc1C(=O)N1CCCC(Cn2cc(CO)nn2)C1 (stereo not given) | -1.88
44 | c1cnc(N2CCO[C@H]3CN(CC4CCCC4)C[C@H]32)cn1 | -101
45 | COc1ccc(-c2ccc(C(=O)O)c(F)c2)c(F)c1 | -0.378
